# pEC50: −log10 of the molar value.
# Columns and labels:
# Cardiac muscle cell [1] = assay: Toxicity in human inducible pluripotent stem cell derived cardiomyocytes assessed as change in beating amplitude at 1.6 nM after 36 hrs; type: cell-based; settings: 0.0016 µM
# In short: (§1)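 Human iPSC-derived cardiomyocytes (Cor.4U) were grown to stable beating cultures and monitored by impedance in real time with 20 s recordings. Compounds were given as a dilution series from 0.32 nM to 5 μM, dosed twice 24 h apart, with monitoring over 48 h. Beating amplitude was taken from each negative peak to the following positive peak and reported as % change.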
# Cardiac muscle cell [2] = assay: Toxicity in human inducible pluripotent stem cell derived cardiomyocytes assessed as change in beating amplitude at 8 nM after 48 hrs; type: cell-based; settings: 0.008 µM
# In short: (§2)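 Cor.4U hiPSC-derived cardiomyocytes grown to stable beating cultures, then monitored by impedance in RTCA Cardio plates with 20 s recordings. Compounds tested as a dilution series from 0.32 nM to 5 μM, dosed twice 24 h apart, followed over 48 h. Beating amplitude is taken from each negative peak to the next positive peak and reported as percent change.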
# Cardiac muscle cell [3] = assay: Toxicity in human inducible pluripotent stem cell derived cardiomyocytes assessed as change in beating amplitude at 0.32 nM after 36 hrs; type: cell-based; settings: 0.00032 µM; in short: as §1
# Cardiac muscle cell [4] = assay: Toxicity in human inducible pluripotent stem cell derived cardiomyocytes assessed as change in beating amplitude at 1.6 nM after 4 hrs; type: cell-based; settings: 0.0016 µM; in short: as §1
# Cardiac muscle cell [5] = assay: Toxicity in human inducible pluripotent stem cell derived cardiomyocytes assessed as change in beating amplitude at 8 nM after 66 mins; type: cell-based; settings: 1.1 h, 0.008 µM; in short: as §2
# SK-OV-3 = assay: Cytotoxicity against human SKOV3 cells assessed as decrease in cell viability after 72 hrs by MTS assay; type: functional, cell-based; settings: SK-OV-3, 72 h
# In short: (§3)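 Cell proliferation assay using the MTS reagent. Compounds were tested as a dilution series, and EC50 values were derived from the concentration–response data.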
# U-87 MG = assay: Cytotoxicity against human U87MG cells assessed as decrease in cell viability after 72 hrs by MTS assay; type: functional, cell-based, U-87MG ATCC; in short: as §3
# Cardiac muscle cell [6] = assay: Toxicity in human inducible pluripotent stem cell derived cardiomyocytes assessed as change in beating amplitude at 8 nM after 33 mins; type: cell-based; settings: 0.55 h, 0.008 µM; in short: as §1
# Cardiac muscle cell [7] = assay: Toxicity in human inducible pluripotent stem cell derived cardiomyocytes assessed as change in beating amplitude at 8 nM after 36 hrs; type: cell-based; settings: 0.008 µM; in short: as §2
# Cardiac muscle cell [8] = assay: Toxicity in human inducible pluripotent stem cell derived cardiomyocytes assessed as increase in beating amplitude at >40 nM; type: cell-based; in short: as §2
# Cardiac muscle cell [9] = assay: Toxicity in human inducible pluripotent stem cell derived cardiomyocytes assessed as change in beating amplitude at 40 nM after 33 mins; type: cell-based; settings: 0.55 h, 0.04 µM; in short: as §1
# Cardiac muscle cell [10] = assay: Toxicity in human inducible pluripotent stem cell derived cardiomyocytes assessed as change in beating amplitude at 1.6 nM after 48 hrs; type: cell-based; settings: 0.0016 µM; in short: as §1
# Cardiac muscle cell [11] = assay: Toxicity in human inducible pluripotent stem cell derived cardiomyocytes assessed as change in beating amplitude at 40 nM after 66 mins; type: cell-based; settings: 1.1 h, 0.04 µM; in short: as §1
# CCRF S-180 = assay: Cytotoxicity against mouse S180 cells assessed as decrease in cell viability after 72 hrs by MTS assay; type: functional, cell-based; settings: CCRF S-180, 72 h; in short: as §3
# Cardiac muscle cell [12] = assay: Toxicity in human inducible pluripotent stem cell derived cardiomyocytes assessed as change in beating amplitude at 8 nM after 4 hrs; type: cell-based; settings: 0.008 µM; in short: as §2
# NCI-H1975 = assay: Cytotoxicity against human NCI-H1975 cells assessed as decrease in cell viability after 72 hrs by MTS assay; type: functional, cell-based; settings: NCI-H1975, 72 h; in short: as §3
# Cardiac muscle cell [13] = assay: Toxicity in human inducible pluripotent stem cell derived cardiomyocytes assessed as change in beating amplitude at 8 nM after 24 hrs; type: cell-based; settings: 0.008 µM; in short: as §1
# Cardiac muscle cell [14] = assay: Toxicity in human inducible pluripotent stem cell derived cardiomyocytes assessed as change in beating amplitude at 40 nM after 8 mins; type: cell-based; settings: 0.04 µM; in short: as §1
# MCF7 = assay: Cytotoxicity against human MCF7 cells assessed as decrease in cell viability after 72 hrs by MTS assay; type: functional, cell-based; settings: MCF7, 72 h; in short: as §3
# Cardiac muscle cell [15] = assay: Toxicity in human inducible pluripotent stem cell derived cardiomyocytes assessed as change in beating amplitude at 0.32 nM after 33 mins; type: cell-based; settings: 0.55 h, 0.00032 µM; in short: as §1
# HepG2 = assay: Cytotoxicity against human HepG2 cells assessed as decrease in cell viability after 72 hrs by MTS assay; type: functional, cell-based; settings: HepG2, 72 h; in short: as §3
# 786-0 = assay: Cytotoxicity against human 786-O cells assessed as decrease in cell viability after 72 hrs by MTS assay; type: functional, cell-based; settings: 786-0, 72 h; in short: as §3
# Cardiac muscle cell [16] = assay: Toxicity in human inducible pluripotent stem cell derived cardiomyocytes assessed as change in beating amplitude at 0.32 nM after 66 mins; type: cell-based; settings: 1.1 h, 0.00032 µM; in short: as §1
# Cardiac muscle cell [17] = assay: Toxicity in human inducible pluripotent stem cell derived cardiomyocytes assessed as change in beating amplitude at 8 nM after 8 mins; type: cell-based; settings: 0.008 µM; in short: as §2
# MES-SA/Dx5 = assay: Cytotoxicity against human MES-SA/Dx5 cells assessed as decrease in cell viability after 72 hrs by MTS assay; type: functional, cell-based; settings: MES-SA/Dx5, 72 h; in short: as §3
# Cardiac muscle cell [18] = assay: Toxicity in human inducible pluripotent stem cell derived cardiomyocytes assessed as change in beating amplitude at 1.6 nM after 12 hrs; type: cell-based; settings: 0.0016 µM; in short: as §1
# Cardiac muscle cell [19] = assay: Toxicity in human inducible pluripotent stem cell derived cardiomyocytes assessed as change in beating amplitude at 1.6 nM after 33 mins; type: cell-based; settings: 0.55 h, 0.0016 µM; in short: as §1
# Cardiac muscle cell [20] = assay: Toxicity in human inducible pluripotent stem cell derived cardiomyocytes assessed as change in beating amplitude at 0.32 nM after 24 hrs; type: cell-based; settings: 0.00032 µM; in short: as §1
# HCT-116 = assay: Cytotoxicity against human HCT116 cells assessed as decrease in cell viability after 72 hrs by MTS assay; type: functional, cell-based; settings: HCT-116, 72 h; in short: as §3
# BXPC-3 = assay: Cytotoxicity against human BxPC3 cells assessed as decrease in cell viability after 72 hrs by MTS assay; type: functional, cell-based; settings: BXPC-3, 72 h; in short: as §3
# Cardiac muscle cell [21] = assay: Toxicity in human inducible pluripotent stem cell derived cardiomyocytes assessed as change in beating amplitude at 8 nM after 12 hrs; type: cell-based; settings: 0.008 µM; in short: as §1
# Cardiac muscle cell [22] = assay: Toxicity in human inducible pluripotent stem cell derived cardiomyocytes assessed as change in beating amplitude at 40 nM after 48 hrs; type: cell-based; settings: 0.04 µM; in short: as §1
# Cardiac muscle cell [23] = assay: Toxicity in human inducible pluripotent stem cell derived cardiomyocytes assessed as change in beating amplitude at 1.6 nM after 24 hrs; type: cell-based; settings: 0.0016 µM; in short: as §1
# Cardiac muscle cell [24] = assay: Toxicity in human inducible pluripotent stem cell derived cardiomyocytes assessed as change in beating amplitude at 0.32 nM after 48 hrs; type: cell-based; settings: 0.00032 µM; in short: as §1
# HUVEC = assay: Cytotoxicity against human HUVEC cells assessed as decrease in cell viability after 72 hrs by MTS assay; type: cell-based; in short: as §3
# Cardiac muscle cell [25] = assay: Toxicity in human inducible pluripotent stem cell derived cardiomyocytes assessed as change in beating amplitude at 1.6 nM after 8 mins; type: cell-based; settings: 0.0016 µM; in short: as §1
# Cardiac muscle cell [26] = assay: Toxicity in human inducible pluripotent stem cell derived cardiomyocytes assessed as change in beating amplitude at 0.32 nM after 8 mins; type: cell-based; settings: 0.00032 µM; in short: as §1
# Cardiac muscle cell [27] = assay: Toxicity in human inducible pluripotent stem cell derived cardiomyocytes assessed as change in beating amplitude at 1.6 nM after 66 mins; type: cell-based; settings: 1.1 h, 0.0016 µM; in short: as §1
# Cardiac muscle cell [28] = assay: Toxicity in human inducible pluripotent stem cell derived cardiomyocytes assessed as change in beating amplitude at 0.32 nM after 12 hrs; type: cell-based; settings: 0.00032 µM; in short: as §1
# Cardiac muscle cell [29] = assay: Toxicity in human inducible pluripotent stem cell derived cardiomyocytes assessed as change in beating amplitude at 0.32 nM after 4 hrs; type: cell-based; settings: 0.00032 µM; in short: as §1
# MES-SA = assay: Cytotoxicity against human MESSA cells assessed as decrease in cell viability after 72 hrs by MTS assay; type: functional, cell-based; in short: as §3
smiles,measurement,setting,value
C[C@]12CC[C@H](O)C[C@H]1CC[C@@H]1[C@@H]2CC[C@]2(C)[C@@H](c3ccc(=O)oc3)CC[C@]12O [BUFALIN],Activity,Cardiac muscle cell [1],-2.9%
same,Activity,Cardiac muscle cell [2],-32%
same,Activity,Cardiac muscle cell [3],62%
same,Activity,Cardiac muscle cell [4],11%
same,Activity,Cardiac muscle cell [5],10%
same,pEC50,SK-OV-3,8.00
same,pEC50,U-87 MG,7.85
same,Activity,Cardiac muscle cell [6],3.1%
same,Activity,Cardiac muscle cell [7],7.6%
same,Activity,Cardiac muscle cell [8],Toxic
same,Activity,Cardiac muscle cell [9],21%
same,Activity,Cardiac muscle cell [10],-10%
same,Activity,Cardiac muscle cell [11],-62%
same,pEC50,CCRF S-180,< 4.70
same,Activity,Cardiac muscle cell [12],34%
same,pEC50,NCI-H1975,7.89
same,Activity,Cardiac muscle cell [13],-22%
same,Activity,Cardiac muscle cell [14],8.5%
same,pEC50,MCF7,7.38
same,Activity,Cardiac muscle cell [15],-2%
same,pEC50,HepG2,7.46
same,pEC50,786-0,8.12
same,Activity,Cardiac muscle cell [16],-4.4%
same,Activity,Cardiac muscle cell [17],2.8%
same,pEC50,MES-SA/Dx5,7.74
same,Activity,Cardiac muscle cell [18],8.9%
same,Activity,Cardiac muscle cell [19],-0.6%
same,Activity,Cardiac muscle cell [20],32%
same,pEC50,HCT-116,7.96
same,pEC50,BXPC-3,7.96
same,Activity,Cardiac muscle cell [21],35%
same,Activity,Cardiac muscle cell [22],-84.3%
same,Activity,Cardiac muscle cell [23],4.3%
same,Activity,Cardiac muscle cell [24],42%
same,pEC50,HUVEC,7.92
same,Activity,Cardiac muscle cell [25],1.8%
same,Activity,Cardiac muscle cell [26],-3%
same,Activity,Cardiac muscle cell [27],-2.7%
same,Activity,Cardiac muscle cell [28],17%
same,Activity,Cardiac muscle cell [29],12%
same,pEC50,MES-SA,7.55

# — ChEMBL document CHEMBL4266027, “Cyanobufalins: Cardioactive Toxins from Cyanobacterial Blooms” (J Nat Prod, 2018)
